Screening results as filed in PubChem BioAssay.
OX1R antag-1: blocks the human orexin 1 receptor. OX1R-expressing cells, FRET antagonist read-out. inhibition, % at 6.6 µM. AID 485270. 330,000 tested, 1.8% active; in the data active means inhibition mostly above about 38%, no sharp cut-off; inactive means mostly below about 40%;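 further: 0% = agonist challenge alone and 100% = reference antagonist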
Target sequence (O43613 whole entry, looked up): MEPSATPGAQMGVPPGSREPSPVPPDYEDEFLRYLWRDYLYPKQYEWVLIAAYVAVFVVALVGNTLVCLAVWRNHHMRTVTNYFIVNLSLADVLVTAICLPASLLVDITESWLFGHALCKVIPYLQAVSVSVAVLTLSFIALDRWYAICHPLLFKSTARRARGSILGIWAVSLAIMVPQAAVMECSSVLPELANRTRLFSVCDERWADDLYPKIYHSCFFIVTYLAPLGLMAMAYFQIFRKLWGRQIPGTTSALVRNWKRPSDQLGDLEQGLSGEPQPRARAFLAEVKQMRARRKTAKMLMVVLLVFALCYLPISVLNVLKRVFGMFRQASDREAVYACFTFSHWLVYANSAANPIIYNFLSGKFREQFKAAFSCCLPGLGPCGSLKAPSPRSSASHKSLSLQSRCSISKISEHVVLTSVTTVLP
OX1R antag-2: antagonists of human orexin 1 receptor; CHO/OX1R cells, Fluo-8 calcium fluorescence, orexin A; O43613; inhibition, % at 5 µM; 330,000 tested, 0.43% active;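 active means inhibition above its plate's threshold, mean inhibition of all tested compounds on the plate plus 3 SD, cut at about 37% in these data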;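 further: 0% = orexin A challenge wells and 100% = SB-334867-A antagonist wells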
TAAR1 antagonist: human TAAR1 antagonism. 360,000 tested, 1.5% active. Q96RJ0. inhibition, % at 3 µM. CHO RD-HGA16 TAAR1, Fluo-8 calcium fluorescence, antagonist;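 active means inhibition above a per-plate cutoff, the mean inhibition of test compounds on that plate plus 3 SD, cut at about 49% in these data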;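 further: 0% = DMSO plus EC80 beta-PEA response and 100% = DMSO alone without agonist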
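Assay system: RD-HGA16 CHO cells with stable hTAAR1 and Gα16 / Reagent: EC80 β-phenethylamine stimulus / Doses: 3 µM, single point / Timing: dye loading 75 min at 37 °C, then 30 min room temperature / Measured by: Fluo-8 intracellular calcium dye fluorescence, real-time kinetic reads / Controls: vehicle wells and EC80 agonist wells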
CHO parental Ca: signal in parental CHO cells, OX1R antagonist counter-screen. parental CHO-K1, ATP-induced calcium, Fluo-8 fluorescence. inhibition, % at 5.6 µM. 330,000 tested, 0.63% active;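 active means inhibition above that plate's mean sample inhibition plus 3 SD, cut at about 26% in these data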;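 further: 0% = ATP-challenged DMSO wells and 100% = DMSO wells without ATP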
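Assay system – parental CHO cells · Reagent – ATP stimulus · Detection – intracellular calcium via Fluo-8 no-wash fluorescent dye · Evaluation – percent inhibition of ATP-evoked calcium rise, normalized to controls · Controls – ATP wells versus no-ATP DMSO wells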
TAAR1 agonist: agonists of human TAAR1 | CHO RD-HGA16 TAAR1, Fluo-8 calcium fluorescence; vehicle wells 0%, saturating PEA agonist 100% | activation, % at 3 µM | 360,000 tested, 0.99% active | Q96RJ0;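 active means activation above the mean activation of all test compounds in the run plus 3 SD, cut at about 38% in these data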
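Test system: RD-HGA16 (CHO) cells co-expressing Gα16 and hTAAR1 / Benchmarks: DMSO vehicle as 0%, PEA at EC100 as 100% / Repeats: no replicates (n 1) / Measure: % activation from peak over basal fluorescence ratio, DMSO-to-PEA scaled / Timing: 17-24 h plating, Fluo-8 75 min 37 °C, 30 min RT / Technique: kinetic Fluo-8 calcium fluorescence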
GalR3 antagonist: antagonists of human GalR3 | O60755 | HEK293 GalR3-CNG cAMP membrane potential fluorescence; galR3 body fused to GalR1 C-terminus | inhibition, % at 3 µM | 360,000 tested, 0.44% active | AID 651719;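 active means inhibition above the screen-wide average plus 3 SD, cut at about 13% in these data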;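 further: forskolin and galanin both at EC90 stimulate the cells; cAMP rise reported by CNG channel membrane potential dye signal; 0% = forskolin plus galanin with DMSO and 100% = forskolin alone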
OX1R Fluo8 conf: OX1R (human) antagonism, confirmed; shares compounds with OX1R antag-2; CHO/OX1R cells, orexin A calcium Fluo-8 fluorescence; inhibition, % at 5 µM; 1,100 tested, 38% active; in the data active means inhibition above about 29%;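 further: 0% = agonist challenge alone and 100% = reference antagonist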
CHO Ca counter: counter-screen for OX1R antagonists: effect in parental CHO cells | shares compounds with OX1R antag-2 | inhibition, % at 5.6 µM | 1,100 tested, 9.3% active | parental CHO-K1, ATP-induced calcium, Fluo-8 fluorescence;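 active means inhibition above a per-plate limit, the mean inhibition of that plate's test compounds plus 3 SD, cut at about 25% in these data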;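 further: 0% = ATP challenge with DMSO and 100% = DMSO without ATP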
Starred values were filed as active, the others as inactive; · = no result shown. Most compounds without a hit are left out; they make up all but 4.3% or so of the library.

SMILES	OX1R antag-1	OX1R antag-2	TAAR1 antagonist	CHO parental Ca	TAAR1 agonist	GalR3 antagonist	OX1R Fluo8 conf	CHO Ca counter
CCSC1=N/C(=C\C=C2/Oc3ccccc3N2CC)C(=O)S1	42	32	0	12	6	-6	16	12
CN(C)c1ccc(/C=C/C=C2/SC(=S)N(c3ccccc3)C2=O)cc1	9	36	20	27	16	-4	57*	60*
CCn1nc(C(=O)Nc2cccc3ccccc23)c(Cl)c1Cl	20	35	0	-25	8	0	-12	-21
COc1ccccc1N1CCN(C(=S)Nc2ccc(F)cc2)CC1	5	-13	2	-2	1	-11	·	·
CC(C)C(NS(=O)(=O)c1cccc2nsnc12)C(=O)NCc1ccco1 (stereo not drawn)	31	-34	-4	9	-1	-1	·	·
CCn1c2ccc(F)cc2c2nc3ccccc3nc21	95	34	0	-17	8	-2	27	-4
CNc1cnc(-c2ccsc2)cn1	·	·	-12	·	1	-2	·	·
Cn1c(N)c(C(=O)Nc2ccc3ccccc3c2)sc1=S	34	3	16	-2	11	-6	·	·
COc1ccc(S(=O)(=O)NC(=O)C2(C)CCN2C(=O)Cc2cc(F)ccc2F)cc1 (stereo not drawn)	·	·	-23	·	1	-7	·	·
O=C1N[C@@H](c2ccccc2)COC(=O)[C@@H](Cc2ccc(F)cc2)C/C=C\C[C@@H]1CC(=O)N(CCO)Cc1ccccc1	20	58	77*	11	39*	-5	63*	2
CN1CCN(C(=O)c2ccc(Cc3cn(C)c4ccccc34)nc2)CC1	·	·	-8	·	4	-1	·	·
O=C(C[C@@H]1C/C=C\C[C@H](Cc2ccc(F)cc2)C(=O)OCCNC1=O)N[C@H](CO)Cc1ccccc1	2	-18	8	-1	4	-3	·	·
COc1ccc(OCc2n(CC(=O)OC3CC(C)CCC3C(C)C)c3ccccc3[n+]2C)cc1 (stereo not drawn)	8	40*	5	22	22	5	47*	1
Cc1ccc(NCCC(=O)c2cccc([N+](=O)[O-])c2)c(C)c1	10	-18	11	-14	5	1	·	·
COc1cc(C(C)=O)ccc1OCCCOc1cccc2cccnc12	13	-4	6	-13	12	5	·	·
COc1ccc(CC2(CO)CCN(Cc3cnn(-c4ccccc4)c3)CC2)cc1	8	-22	10	-17	7	-2	·	·
O=C(N/C(=C/c1cccc(Br)c1)c1nc(=S)[nH][nH]1)c1ccccc1	32	33	6	9	0	-4	49*	12
CC(c1cccs1)N(Cc1ccco1)C(=O)Nc1ccc(Cl)c(Cl)c1 (stereo not drawn)	22	44*	32	-2	3	-5	-23	-16
CCCCCCCCN1C(=O)[C@H](CC(=O)N2CCCC2)C[C@@]2(C(=O)OCC)CCCC=C12	·	·	-35	·	4	-4	·	·
O=C(CN1C(=O)c2ccccc2C1=O)NCC(=O)Nc1ccccc1	·	·	3	·	6	-6	·	·
CCCCCn1c2c(c(=N)c3ccccc31)CCC2	11	-10	-1	5	1	6	·	·
CC(C(=O)Nc1ccccc1)c1ccc(-c2ccccc2)c(F)c1 (stereo not drawn)	31	40*	·	13	·	·	13	23
COc1cc(CN2CC(=O)N(c3cccc(Cl)c3C)C2=S)cc(OC)c1OC	27	13	17	-7	11	-10	·	·
